Bioassay records from PubChem BioAssay.
MrgX1 PAM: allosterically activates human MrgX1 receptor signaling; Q96LB2; MrgX1-HEK293, Fluo-4 calcium flux, FDSS; stronger effect = higher value; B-score at 10 µM; 310,000 tested, 0.63% active;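 active = plate-corrected calcium response at least 3 library SD above typical, normal starting fluorescence, not activating the receptor alone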;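 also: compound read alongside a low EC10 to EC30 dose of BAM8-22 agonist; peak minus trough fluorescence over baseline measured at the second addition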
Target sequence (Q96LB2 whole entry, looked up): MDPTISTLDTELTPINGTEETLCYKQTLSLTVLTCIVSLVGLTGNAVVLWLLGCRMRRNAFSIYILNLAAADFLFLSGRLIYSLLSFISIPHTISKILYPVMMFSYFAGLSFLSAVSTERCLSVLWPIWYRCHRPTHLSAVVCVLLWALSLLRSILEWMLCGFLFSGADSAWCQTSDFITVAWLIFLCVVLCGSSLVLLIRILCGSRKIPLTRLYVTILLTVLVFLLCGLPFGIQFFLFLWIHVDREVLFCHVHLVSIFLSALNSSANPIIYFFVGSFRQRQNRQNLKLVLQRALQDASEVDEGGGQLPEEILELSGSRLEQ
RGS4 pot: RGS4 potentiation or activation; HEK293 M3R/inducible RGS4, carbachol calcium flux Fluo4; stronger effect = lower value; B-score at 10 µM; 310,000 tested, 0.92% active; AID 463111;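 active = B-score of the integrated calcium signal more than 4 SD below the library mean, with starting fluorescence not abnormally high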;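 also: negative B-score means reduced calcium response which marks RGS4 activation or potentiation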
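System – HEK293 FlpIn-TREx cells, stable M3R, doxycycline-inducible RGS4 · Reagent – ECmax carbachol challenge · Times – compound preincubation 20 min at room temperature before agonist · Technique – Fluo4 fluorescence kinetic imaging of calcium · Measure – B score of integrated Fluo4 ratio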
MrgX1 antagonist: blocks BAM8-22 activation of human MrgX1 receptor. Q96LB2. MRGX1-HEK293 calcium flux, Fluo-4, BAM8-22 antagonism; stronger effect = lower value. B-score at 10 µM. 310,000 tested, 1.3% active;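 active = calcium-response B-score plate-corrected more than 3 library SD below zero, starting fluorescence within 5 deviations, no agonist response on first addition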;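 also: peak minus trough fluorescence over baseline after final BAM8-22 challenge near maximal dose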
RGS4 block: human RGS4 inhibition; B-score at 10 µM; AID 463165; 310,000 tested, 0.45% active; HEK293 M3R/RGS4 inducible, Fluo-4 calcium flux; stronger effect = higher value; triggered by carbachol at its EC20; P49798;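 active = B-score, a plate-corrected calcium signal, over three deviations above library mean, with baseline fluorescence within five deviations of library mean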;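 also: RGS4 expression induced by doxycycline in cells with stable M3 receptor; B-score is computed from the integrated fluorescence ratio over baseline after carbachol; higher B-score means a larger calcium signal and so more RGS4 inhibition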
Target sequence (P49798 whole entry, looked up): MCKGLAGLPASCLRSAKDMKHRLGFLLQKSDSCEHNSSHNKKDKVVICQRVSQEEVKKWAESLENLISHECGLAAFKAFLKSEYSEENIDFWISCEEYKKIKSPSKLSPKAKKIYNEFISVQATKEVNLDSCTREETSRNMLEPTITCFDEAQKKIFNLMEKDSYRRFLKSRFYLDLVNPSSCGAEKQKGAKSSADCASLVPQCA
MrgX1 agonist: agonists of human MrgX1 receptor; MrgX1-HEK293 cells, Fluo-4 calcium fluorescence, agonist mode; stronger effect = higher value; Q96LB2; B-score at 10 µM; 310,000 tested, 0.44% active;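 active = calcium response B-score plate-corrected fluorescence ratio at least 3 library SD, with starting fluorescence B-score inside 5 SD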
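Material: MrgX1-expressing HEK293 cells / Dosing: compound as first of three additions / Incubation: overnight seeding, then 1 h dark dye loading / Signal: Fluo-4 NW calcium fluorescence / Evaluation: B-scored fluorescence response ratio / Benchmarks: positive and negative control wells on each plate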
MrgX1 PAM conf: reconfirmed allosteric activator of human MrgX1 receptor; shares compounds with MrgX1 PAM; MrgX1-HEK293, Fluo-4 calcium fluorescence, FDSS; activation (ratio percentage), % at 10 µM; 1,200 tested, 13% active;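 active = ratio at least 3 SD above the weak peptide control, stable starting fluorescence, no direct agonism earlier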;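 also: compound followed by low BAM8-22 agonist challenge near EC20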
MrgX1 ant reconf: reconfirmed antagonist of human MrgX1 receptor signaling | AID 602420 | remaining BAM8-22 calcium response % of control (stronger effect = lower value), % at 10 µM | 2,300 tested, 19% active | shares compounds with MrgX1 antagonist | MrgX1-HEK293, BAM8-22 calcium flux, Fluo-4; stronger effect = lower value;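 active = remaining agonist calcium response no higher than 100% minus 3 SD of agonist-only control wells, with starting fluorescence near control levels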;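 also: agonist BAM8-22 given at a near maximal EC90 to ECmax level; peak minus minimum fluorescence divided by baseline after agonist addition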
HEK293 Ca flux: activity in parental HEK293 cells lacking MrgX1. Fluo-4 calcium fluorescence, FDSS. fluorescence ratio F(max-min)/F0 at 10 µM. 4,000 tested, 2% active. shares compounds with MrgX1 antagonist;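 active = duplicate-averaged calcium fluorescence ratio at least three times the standard deviation of buffer wells, a nonspecific response in parental cells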
HEK293 Ca counter: MrgX1 allosteric activator counter-screen hit in parental HEK293 cells. parental HEK293 calcium flux, Fluo-4 fluorescence ratio; stronger effect = higher value. shares compounds with MrgX1 antagonist. fluorescence ratio F(max-min)/F0 at 10 µM. 4,000 tested, 0.4% active;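 active = calcium fluorescence ratio, averaged over duplicates, at least 3 SD of the buffer-well ratio, meaning a nonspecific response in receptor-free cells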;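 also: untransfected parental HEK293 lacking MrgX1 used as counterscreen for MrgX1 allosteric activators; fluorescence change taken during the second addition on a kinetic imager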
HEK293 Ca cntr2: MrgX1 activator counter-screen hit in parental HEK293 cells. Fluo-4 calcium fluorescence (FDSS); stronger effect = higher value. 4,000 tested, 8.7% active. fluorescence ratio F(max-min)/F0 at 10 µM. shares compounds with MrgX1 antagonist;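 active = calcium fluorescence ratio at least three times the spread of buffer wells, meaning a non-specific response in parental cells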
An asterisk follows results filed as active; i = inactive; . = not tested or not shown. Only some compounds are listed: those with a hit (about 3.5% of all), similar ones and a draw of the others.

SMILES	MrgX1 PAM	RGS4 pot	MrgX1 antagonist	RGS4 block	MrgX1 agonist	MrgX1 PAM conf	HEK293 Ca flux	HEK293 Ca counter	HEK293 Ca cntr2	others
Nc1nc2ccccc2n1CCOc1ccc(Br)cc1	i	i	i	i	i	.	.	.	.
Cn1c(=NC(=O)C2CC2)sc2cccc(F)c21	11*	i	i	i	i	i	i	i	i
O=S(=O)(c1ccccc1)N(CC(O)COc1ccccc1)c1ccccc1 (stereo not given)	7.8*	i	i	i	i	i	i	i	i
Cc1ccccc1OCC(=O)Nc1ccc2c(c1)OCO2	i	i	-4.5*	i	i	.	i	i	i	MrgX1 ant reconf=84%*
COCCNC(=O)c1cc2c(s1)-c1ccc(Cl)cc1SC2	i	i	i	i	i	.	.	.	.
CC(=O)N1CCN(c2ccc(C(N)=O)cc2[N+](=O)[O-])CC1	i	i	i	i	i	.	.	.	.
Nc1nc(CCl)nc(N(c2ccccc2)c2ccccc2)n1	10*	i	i	i	i	i	i	i	i
COc1ccccc1CCNC(=O)CSc1ccc(-c2cccs2)nn1	7.9*	i	i	i	i	i	i	i	i
COc1cccc(C(=O)Nc2nnc(S(=O)(=O)N(C)Cc3ccc(F)cc3)s2)c1	i	i	i	i	i	.	.	.	.
O=C(Nc1ccccc1N1CCN(C(=O)c2ccccc2)CC1)c1ccc(Cl)cc1	i	i	i	i	i	.	.	.	.
Cc1ccccc1OC(C)C(=O)N1CCN(c2ccccn2)CC1 (stereo not given)	i	i	i	i	i	.	.	.	.
CCCCOCCCN1CC(=O)N2C(C)c3[nH]c4ccccc4c3C[C@H]2C1=O (stereo not given in full)	7.5*	i	i	i	i	i	i	i	i
Cc1ccc(NCC(=O)Nc2ccc(Br)cc2)cc1F	8.1*	i	i	i	i	i	i	i	i
COC(=O)c1ccc(/C=C2\CCn3c2nc2cc(C(=O)O)ccc2c3=O)cc1	i	i	i	i	i	.	.	.	.
CC1Sc2ccc(Cl)cc2-c2nc(N)ncc21 (stereo not given)	11*	i	i	i	i	i	i	i	i
O=C(N/N=C/c1ccco1)c1cccc(S(=O)(=O)Nc2ccccc2Cl)c1	i	i	i	i	i	.	.	.	.
O=C(Nc1nc(-c2ccccc2)ns1)c1cccs1	7.5*	i	i	i	i	2.7%*	i	i	i
CCOc1ccc2nc(SCC(=O)NCc3ccccc3OC)[nH]c2c1	15*	i	i	i	i	i	i	i	i
Cc1ccc(C)n1-n1cnc2sc(-c3ccccc3)cc2c1=O	7.8*	i	i	i	i	i	i	i	i
CN(C)CCCn1c2c(c(SCC(=O)Nc3cccc4ccccc34)nc1=O)CCCC2	i	i	i	i	i	.	.	.	.
CCCCOc1cccc(C2/C(=C(/O)c3ccc4c(c3)CC(C)O4)C(=O)C(=O)N2CCN2CCOCC2)c1 (stereo not given)	i	i	i	i	i	.	.	.	.
O=C(NCc1cccnc1)C(=O)NCC1OCCN1S(=O)(=O)c1cc(F)ccc1F (stereo not given)	16*	i	i	i	i	i	i	i	i
COc1ccc(/C(N)=N/OC(=O)c2cccs2)cc1	i	i	i	i	i	.	.	.	.
O=C1CC(c2ccc3c(c2)OCO3)Sc2nc3ccccc3n21 (stereo not given)	7.5*	i	i	i	i	i	i	i	i
O=C(NCSC1=NCCS1)c1ccccc1	i	i	-5.3*	i	i	.	i	i	i	MrgX1 ant reconf=i
SMILES	MrgX1 PAM	RGS4 pot	MrgX1 antagonist	RGS4 block	MrgX1 agonist	MrgX1 PAM conf	HEK293 Ca flux	HEK293 Ca counter	HEK293 Ca cntr2	others
COc1cccc(OCc2nn3c(=O)c(-c4ccccc4)nnc3s2)c1	i	i	i	i	i	.	.	.	.
O=C(O)/C(=C\c1ccccc1OC(F)F)Sc1nnc(-c2ccc(F)cc2)o1	i	i	i	i	i	.	.	.	.
Cc1cc(C)n2c(SCC(=O)Nc3ccc(F)cc3)nnc2n1	14*	i	i	i	i	i	i	i	i
CCc1ccc(/C=N/NC(=O)Cc2cccn2C)cc1	27*	i	i	i	i	13%*	i	i	i
O=C(NC(=S)NC1CCN(Cc2ccccc2)CC1)c1ccc(F)cc1	i	i	i	i	i	.	.	.	.
COc1ccccc1-c1nc2ccccc2nc1-c1ccccc1	9*	i	i	i	i	i	i	51*	i
COC(=O)C1=C(C(=O)OC)C(c2ccccc2O)c2sc(=O)[nH]c2S1 (stereo not given)	i	i	i	i	i	.	.	.	.
O=C(NCc1ccccc1Cl)c1cc(C(=O)C2CC2)c[nH]1	i	i	i	i	i	.	.	.	.
O=S(=O)(CC(O)COc1ccc(Br)cc1)c1ccccc1 (stereo not given)	9*	i	i	i	i	i	i	i	i
COc1ccc(C2=C(Nc3ccc(C)cc3)c3ccccc3C2=O)cc1	11*	i	i	i	i	i	i	i	i
CC(=O)c1sc2nc(C)c3c(c2c1N)CCCC3	9.7*	i	i	i	i	i	i	i	i
CCN(Cc1ccccc1)S(=O)(=O)c1cc2[nH]c(=O)c(=O)[nH]c2cc1C	i	i	i	i	i	.	.	.	.
CC(=O)c1sc(NS(=O)(=O)c2ccc(C)cc2)nc1-c1ccccc1	16*	i	i	i	i	i	i	i	i
O=C(C1CC1)N1CCc2cc(Br)cc(S(=O)(=O)N3CCCCCC3)c21	11*	i	i	i	i	i	i	i	i
